# ChEMBL document CHEMBL1134552, “Synthesis of cytotoxic 6E-hydroximino-4-ene steroids: structure/activity studies” (J Med Chem, 2001)
# Experiments:
# Assay type in all cases: functional, cell-based
# P388 = test: In vitro antitumor activity against P-388 tumor cells.; conditions: Mus musculus
# How it was run: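 P-388 lymphoid neoplasm from DBA/2 mouse, grown in suspension in EMEM/neaa with 5% FCS. Seeded at 1×10^4 cells per well in 1 mL medium holding a range of sample concentrations, with drug-free controls, duplicate wells. Incubated 3 days at 37 °C, 5% CO2, 98% humidity. Cells counted by Coulter counter; IC50 read from dose–response curves of % growth versus untreated cultures.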
# HT-29 = test: In vitro antitumor activity against HT-29 tumor cells.; conditions: Homo sapiens
# How it was run: (§1)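 Adherent lines (human lung A-549, colon HT-29, MEL-28) grown in EMEM/neaa with 5% FCS. Cells plated at 1×10^4 per well in 1 mL medium containing graded sample concentrations, with drug-free growth controls, in duplicate. Incubated 3 days at 37 °C, 5% CO2. Stained with 0.1% crystal violet, or trypsinized and Coulter-counted. IC50 taken from dose–response curves of growth relative to controls.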
# A549 = test: In vitro antitumor activity against A-549 tumor cells.; conditions: Homo sapiens; how it was run: as §1
# SK-MEL-28 = test: In vitro antitumor activity against MEL-28 tumor cells.; conditions: Homo sapiens; how it was run: as §1
SMILES,IC50 (P388) [µg/mL],IC50 (HT-29) [µg/mL],IC50 (A549) [µg/mL],IC50 (SK-MEL-28) [µg/mL]
CC(C)CCCC(C)[C@H]1CCC2C3C/C(=N\O)C4=CC=CC[C@]4(C)C3CC[C@@]21C (stereo partly specified),5,5,5,5
C[C@]12CCC(=O)C=C1/C(=N/O)CC1C2CC[C@@]2(C)C1CC[C@@H]2O (stereo partly specified),5,5,5,5
CC(C)CCCC(C)[C@H]1CCC2C3C/C(=N\O)C4=C[C@@H](O)[C@@H](O)C[C@]4(C)C3CC[C@@]21C (stereo partly specified),1.25,1.25,1.25,1.25
C[C@]12CCC(=O)C=C1/C(=N/O)CC1C2CC[C@]2(C)C(=O)CCC12 (stereo partly specified),5,5,5,5
CC(C)CCCC(C)[C@H]1CCC2C3C/C(=N\O)C4=CC(=O)CC[C@]4(C)C3CC[C@@]21C (stereo partly specified),1.25,1.25,1.25,2.5
CC(C)CCCC(C)[C@H]1CCC2C3C/C(=N\O)C4=C[C@H](O)[C@H](O)C[C@]4(C)C3CC[C@@]21C (stereo partly specified),1.25,1.25,1.25,1.25

# The next lines start with the values.
IC50 (P388) [µg/mL],IC50 (HT-29) [µg/mL],IC50 (A549) [µg/mL],IC50 (SK-MEL-28) [µg/mL],SMILES
0.25,0.25,0.125,0.125,CC(C)CCCC(C)[C@H]1CCC2C3C/C(=N\O)C4=CC(=O)[C@H](O)C[C@]4(C)C3CC[C@@]21C (stereo partly specified)
0.25,0.25,0.125,0.125,CC(C)CCCC(C)[C@H]1CCC2C3C/C(=N\O)C4=CC(=O)[C@@H](O)C[C@]4(C)C3CC[C@@]21C (stereo partly specified)
0.5,0.25,0.125,0.125,CC(C)CCCC(C)[C@H]1CCC2C3C/C(=N\O)C4=CC(=O)C(O)=C[C@]4(C)C3CC[C@@]21C (stereo partly specified)
10,10,10,10,CC(C)CCC[C@@H](C)C1CCC2C3C/C(=N\O)C4=C[C@@H](O)CC[C@]4(C)C3CC[C@@]21C (stereo partly specified)
5,5,5,5,CC(C)[C@H](C)[C@@]1(C)C[C@@H]1[C@@H](C)C1CCC2C3C/C(=N\O)C4=CC(=O)CC[C@]4(C)C3CC[C@@]21C (stereo partly specified)
10,10,10,10,CC[C@H](CCC(C)[C@H]1CCC2C3C/C(=N\O)C4=CC(=O)CC[C@]4(C)C3CC[C@@]21C)C(C)C (stereo partly specified)
10,10,10,10,CC(C)[C@H](C)[C@@]1(C)C[C@@H]1[C@@H](C)C1CCC2C3C/C(=N\O)C4=C[C@@H](O)CC[C@]4(C)C3CC[C@@]21C (stereo partly specified)
5,5,5,5,C[C@@]12CCCC1C1C/C(=N\O)C3=CC(=O)CC[C@]3(C)C1CC2 (stereo partly specified)
